High-throughput results from PubChem.
Rows were chosen to be rich in hits. Some 4.1% of all compounds tested hit in one or more screens of this group.
MEKK2 mut-MEK5 – MEK5 binding signal on mutant MEKK2 PB1, primary screen, biochemical, multiplex bead flow cytometry, Alexa488-MEK5 | Alexa488-MEK5 binding to MEKK2 mutant | percent response, % at 10 µM | 290,000 compounds, 0.35% hits | AID 1530, 2009; in the data active = percent response above about 24%, passing the limit was not always enough
MEKK3 PB1 HTS – modulators of MEKK3-MEK5 PB1 binding, primary screen, biochemical, wildtype MEKK3, multiplex bead flow cytometry, Alexa488-MEK5. Mitogen-activated protein kinase kinase kinase 3 (Homo sapiens), Q99759. bead-based flow cytometry, Alexa488-MEK5 binding to MEKK3; actives lie on both sides; 0 = blocked by unlabeled MEK5, 100 = vehicle. binding response (% of control), % at 10 µM. 290,000 compounds, 1.4% hits. AID 1529, 2009;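 active = binding response more than 3 SD above or below the average of its plate-row segment, actives on both sides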;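 also: Alexa488 bead fluorescence after subtracting the streptavidin-only scavenger bead signal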
Target sequence (Q99759 whole entry, looked up): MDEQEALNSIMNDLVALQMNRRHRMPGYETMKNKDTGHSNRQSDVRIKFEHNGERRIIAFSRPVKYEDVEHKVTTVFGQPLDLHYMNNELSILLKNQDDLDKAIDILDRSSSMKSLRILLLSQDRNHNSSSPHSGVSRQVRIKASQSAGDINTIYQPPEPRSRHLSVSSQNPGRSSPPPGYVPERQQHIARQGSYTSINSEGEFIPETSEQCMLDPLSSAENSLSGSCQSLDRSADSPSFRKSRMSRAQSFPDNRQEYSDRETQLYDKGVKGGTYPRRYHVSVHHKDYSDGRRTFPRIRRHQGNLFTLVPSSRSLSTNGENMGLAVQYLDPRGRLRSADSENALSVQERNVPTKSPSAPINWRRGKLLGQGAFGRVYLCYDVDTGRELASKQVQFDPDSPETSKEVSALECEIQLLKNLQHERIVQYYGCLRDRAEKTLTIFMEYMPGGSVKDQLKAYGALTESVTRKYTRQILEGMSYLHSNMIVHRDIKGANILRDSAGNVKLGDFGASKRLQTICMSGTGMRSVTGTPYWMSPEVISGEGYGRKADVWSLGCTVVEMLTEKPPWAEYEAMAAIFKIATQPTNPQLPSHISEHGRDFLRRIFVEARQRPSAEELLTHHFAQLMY
T cruzi inh – inhibitors of intracellular T. cruzi growth, primary screen, luminescence, NIH3T3 host cells; T. cruzi beta-gal in NIH3T3, 90 h; inhibition, % (no concentration beside the values); 300,000 compounds, 1.4% hits; AID 1885, 2009;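 active = mean inhibition across valid replicates above about 55%, limit read from the data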;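 also: signal also drops with host cell toxicity which is not excluded here; higher percent means less beta-gal luminescence so fewer parasites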
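Incubation – ≥90 h infection period, 3 h prior cell attachment · System – NIH/3T3 fibroblasts plus reporter T. cruzi · Doses – compound pinned at 50 nL/well, DMSO · Read-out basis – percent inhibition of parasite-derived β-gal signal · Signal – luminescent β-galactosidase signal after 60 min lysis · Also added – 5000 T. cruzi trypomastigotes/well · Medium – Low-serum DMEM with 2% FBS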
MEKK2 WT-MEK5 – modulators of MEK5 binding to wildtype MEKK2, primary screen, biochemical, multiplex bead flow cytometry, Alexa488-MEK5; AID 1531, 2009; 290,000 compounds, 1.1% hits; binding response (% of control), % at 10 µM; Mitogen-activated protein kinase kinase kinase 2 (Homo sapiens), Q9Y2U5; Alexa488-MEK5 binding to MEKK2 WT; actives lie on both sides; in the data active = binding response below about 67% or above about 130%
DNA FID counter – compounds displacing fluorescent DNA intercalator, primary screen, artefact control for HCV NS3 helicase inhibitor project, biochemical, FID fluorescence; DNA fluorescent intercalator displacement; inhibition, % at 7.9 µM; 290,000 compounds, 0.17% hits; AID 1845, 2009; in the data active = inhibition above about 37%;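 also: higher means more ethidium bromide displaced from hairpin DNA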
NS3 helicase inh – inhibitors of HCV NS3 helicase, primary screen, biochemical, Cy5 molecular beacon fluorescence; NS3 helicase DNA unwinding; inhibition, % at 10.9 µM; Hepatitis C virus NS3 helicase; 290,000 compounds, 0.56% hits;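 active = inhibition above the mean of all tested compounds plus 3 SD, set per campaign, cut at about 35% in these data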
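Assay system – hepatitis C virus NS3 helicase domain fragment enzyme · Buffer or medium – MOPS pH 6.5, MgCl2, DTT, Tween20, BSA · Reagent – Cy5/quencher beacon DNA duplex and ATP to start · Compound – single 10.9 µM dose · Timing – 1 h at 25 °C · Technique – Cy5 beacon fluorescence read at start and 1 h · Measure – % inhibition of unwinding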
MEKK2wt confirm – modulators of MEK5 binding to wildtype MEKK2, confirmation, biochemical, single concentration, multiplex bead flow cytometry. shares compounds with MEKK3 PB1 HTS. Alexa488-MEK5 binding to MEKK2 WT; actives lie on both sides. binding response (% of control), % at 10 µM. 5,900 compounds, 2.4% hits. AID 1892, 2009; in the data active = binding response below about 16% or above about 210%; inactive = in between
MEKK2mut confirm – mutant MEKK2 PB1-MEK5 binding signal retest – biochemical, single concentration, multiplex bead flow cytometry, confirmation; shares compounds with MEKK3 PB1 HTS; Alexa488-MEK5 binding to MEKK2 mutant; percent response, % at 10 µM; 5,900 compounds, 2% hits; AID 1893, 2009; in the data active = percent response mostly above about 71%, no sharp cut-off; inactive = mostly below about 38%;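 also: higher means compound restores mutant binding toward wildtype level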
MEKK3 confirm – MEKK3 wild-type PB1 binding to MEK5, inhibitors, confirmation, biochemical, bead multiplex flow cytometry, single concentration, wildtype; shares compounds with MEKK3 PB1 HTS; Alexa488-MEK5 binding to MEKK3; stronger effect = lower value; binding response (% of control), % at 10 µM; 5,900 compounds, 1.8% hits;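 active = binding response below 72% of control, or above a set upper limit, though filed actives all read lower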
Large screens that a line does not name were inactive (follow-up assays come after a bar, where shown); [ ] = dose if it differs, or a comment.

COc1cccc(NC(=O)Nc2nnc(-c3ccccc3SCc3ccccc3)s2)c1	none (no result: T cruzi inh)
O=C(NC(=S)NCCC1=CCCCC1)c1cncc(Br)c1	MEKK3 PB1 HTS 152.0 | MEKK2wt confirm inactive | MEKK2mut confirm inactive | MEKK3 confirm inactive
C#CCOCCOCCOCCNc1nc(N2CCN(C(=O)[C@H]([C@@H](C)CC)n3cc([C@@H](N)Cc4ccc(O)cc4)nn3)CC2)nc(N2CCN(C(=O)[C@H]([C@@H](C)CC)n3cc([C@@H](N)Cc4ccc(O)cc4)nn3)CC2)n1	MEKK2 WT-MEK5 151 | MEKK2wt confirm inactive | MEKK2mut confirm inactive | MEKK3 confirm inactive
COc1cccc(NC(=O)CSc2nnc(Cn3cnc([N+](=O)[O-])n3)n2C)c1	none
O=C(NCC(=O)N(c1cccc(F)c1)C(C(=O)NC1CCCC1)c1cccnc1)c1cccs1 (stereo unspecified)	MEKK3 PB1 HTS 129.0 | MEKK2wt confirm inactive | MEKK2mut confirm inactive | MEKK3 confirm inactive
CSC(=NC#N)N1CCN(C(=NC#N)SC)CC1	MEKK3 PB1 HTS 2.0[inhibitor], MEKK2 WT-MEK5 1.0[inhibitor] | MEKK2wt confirm inactive | MEKK2mut confirm inactive | MEKK3 confirm inactive
N#CC(C#N)=C1C=CC=CN1/C(=C\c1ccco1)C(=O)c1ccc(Br)cc1	MEKK3 PB1 HTS 137.0 (no result: T cruzi inh) | MEKK2wt confirm inactive | MEKK2mut confirm inactive | MEKK3 confirm inactive
CN1CCC(NC(=O)Nc2cccc(C(F)(F)F)c2)CC1	none (no result: T cruzi inh)
Cc1cc(-c2csc(N)n2)c(C)n1-c1ccc(Cl)c(Cl)c1	MEKK3 PB1 HTS 153.0 | MEKK2wt confirm inactive | MEKK2mut confirm inactive | MEKK3 confirm inactive
Cc1ccccc1Nc1nnc(SCc2cc(=O)n3ccsc3n2)s1	none
Cc1cc(N2CCN(C)CC2)nc2ccc(NC(=S)NCCCN3CCN(C)CC3)cc12	none
C=CCn1c(Oc2ccc(C=O)cc2OCC)nc2c1c(=O)n(C)c(=O)n2C	none
CN(CCC#N)C(=O)COC(=O)c1ccc2c(=O)n3c(nc2c1)CCC3	MEKK3 PB1 HTS 128 | MEKK2wt confirm inactive | MEKK2mut confirm inactive | MEKK3 confirm inactive
O=C(COc1ccc(Br)cc1)Nc1cc(S(=O)(=O)N2CCCCC2)ccc1N1CCCCC1	MEKK3 PB1 HTS 139.0 | MEKK2wt confirm inactive | MEKK2mut confirm inactive | MEKK3 confirm inactive
CCS(=O)(=O)N1CCN(c2ccc([N+](=O)[O-])c(NC(C)c3ccccc3)c2)CC1 (stereo unspecified)	none
COc1cccc(OCCNc2cc(Cl)ccc2[N+](=O)[O-])c1	none
CC(/C=C1\SC(=S)N(c2ccc(C(=O)O)cc2)C1=O)=C\c1ccccc1	none
Cc1ccc2nc(/N=C(\N)NC(=O)NC3CCCCC3)nc(C)c2c1	MEKK2 WT-MEK5 141.0 | MEKK2wt confirm inactive | MEKK2mut confirm inactive | MEKK3 confirm inactive
CCn1nc(C(=O)Nc2nc3ccc(C)cc3s2)c2ccccc2c1=O	none
CCN(C(=O)CSc1ncccc1C(=O)Oc1cccc([N+](=O)[O-])c1)c1cccc(C)c1	MEKK3 PB1 HTS 138.0 | MEKK2wt confirm inactive | MEKK2mut confirm inactive | MEKK3 confirm inactive
CC(C)(C)NC(=O)c1ccc2nsnc2c1	none
